# Key:
# Cavia porcellus [1] = assay: Antitussive activity by inhibition of irritant citric acid aerosol-induced coughing in guinea pig upon oral administration.; format: functional
# Outline: (§1)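 Male guinea pigs (350-400 g) exposed in a box to 7.5% citric acid aerosol for 5 min, and coughs counted as the basal value. Next day, after overnight fasting, animals (6-8/dose) were gavaged with compound in water or 0.5% methyl cellulose (2 mL/kg) 1 h before re-exposure. Activity is the reduction in coughs versus the basal count. ED50 is the dose giving 50% reduction (Cochran and Snedecor).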
# [2] = Acute toxicity was determined in mice upon peroral administration; format: organism-based; conditions: mouse, in vivo, po
# Outline: (§2)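 Swiss mice of both sexes, groups of six, dosed by gavage at several doses up to 1000 mg/kg. Compound dissolved in water or suspended in 0.5% carboxymethyl cellulose, 10 mL/kg. Deaths recorded over 1-7 days. LD50 obtained by logit transformation.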
# [3] = Lethality in mice following p.o. administration.; format: ADME, organism-based; conditions: mouse, in vivo, po; outline: as §2
# Cavia porcellus [4] = assay: Antitussive activity was evaluated by inhibition of irritant aerosol-induced coughing by (po) administration of 30 mg/kg in guinea pig; format: functional; outline: as §1
# Cavia porcellus [5] = assay: Antitussive activity was evaluated by inhibition of irritant citric acid aerosol-induced coughing in guinea pig upon oral administration at 30 mg/kg dose; format: functional; outline: as §1
# Cavia porcellus [6] = assay: Inhibition of irritant electrically-induced coughing in guinea pig trachea following p.o. administration.; format: functional; conditions: po
# Outline: (§3)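 Guinea pigs under ketamine (10 mg/kg im) and xylazine (3 mg/kg im) anaesthesia, with an electrode wrapped around the trachea about 1.5 cm above the bifurcation and an indifferent electrode on the dorsal skin. Coughs during stimulation counted as the basal value. Groups of 6-8/dose were gavaged with compound in water or 0.5% methyl cellulose (2 mL/kg). Activity is the cough reduction versus basal. ED50 is the dose giving 50% reduction.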
# Cavia porcellus [7] = assay: Antitussive activity was evaluated by inhibition of irritant electrically-induced coughing in guinea pig trachea upon oral administration at 30 mg/kg; format: functional; outline: as §3
# Cavia porcellus [8] = assay: Antitussive activity was evaluated by inhibition of irritant electrically-induced coughing by (po) administration in guinea pig; format: functional; outline: as §3
# Cavia porcellus [9] = assay: Antitussive activity was evaluated by inhibition of irritant aerosol-induced coughing by (po) administration in guinea pig; format: functional; outline: as §1
Compound,ED50 (Cavia porcellus [1]) [mg/kg],LD50 [2] [mg/kg],further results
COc1ccccc1OCC1SCCN1C(=O)CC(=O)NCc1cccnc1.O=C(O)/C=C/C(=O)O (configuration not stated),57,677,–
CCOC(=O)CC(=O)N1CCSC1COc1ccccc1O (configuration not stated),20,> 1000,–
COc1ccccc1OCC1SCCN1C(=O)CSC(=O)c1cccnc1 (configuration not stated),–,–,LD50 [3]: > 1000 mg/kg; inhibition in vivo at 30 mg/kg (Cavia porcellus [4]): < 20%
O=C(O)[C@@H]1CSC(CCc2ccccc2O)N1 (some centres not stated),–,> 1000,inhibition in vivo at 30 mg/kg (Cavia porcellus [5]): < 20%; ED50 (Cavia porcellus [6]): 45 mg/kg
COc1ccccc1OCC1SCCN1C(=O)CS (configuration not stated),–,–,inhibition in vivo at 30 mg/kg (Cavia porcellus [5]): < 20%
CC(=O)SCC(=O)Oc1ccccc1OCC1SCCN1C(=O)CSC(C)=O (configuration not stated),–,–,LD50 [3]: > 1000 mg/kg; inhibition in vivo at 30 mg/kg (Cavia porcellus [4]): < 20%
COc1ccccc1OCC1SCCN1C(=O)COC(C)=O (configuration not stated),–,> 1000,ED50 (Cavia porcellus [6]): 25 mg/kg
CCOC(=O)CC(=O)N1CCS(=O)(=O)C1COc1ccccc1OC (configuration not stated),28,> 1000,inhibition in vivo at 30 mg/kg (Cavia porcellus [7]): < 20%
Oc1ccccc1OCC1NCCS1 (configuration not stated),–,> 1000,–
CCOCCOCC(=O)N1CCSC1COc1ccccc1OC (configuration not stated),–,916,inhibition in vivo at 30 mg/kg (Cavia porcellus [5]): < 20%
COc1ccccc1OCC1SCCN1C(=O)CSC(=O)c1cc(OC)c(OC)c(OC)c1 (configuration not stated),–,–,LD50 [3]: > 1000 mg/kg; inhibition in vivo at 30 mg/kg (Cavia porcellus [4]): < 20%
CCOC(=O)[C@@H]1CSC(COc2ccccc2OC)N1 (some centres not stated),–,757,inhibition in vivo at 30 mg/kg (Cavia porcellus [5]): < 20%
COc1ccccc1OCC1SCCN1C(=O)CC(=O)N1CCN(C)CC1 (configuration not stated),27,880,–
COC(=O)c1ccc(OCC2SCCN2C(=O)Cn2ccnc2)cc1 (configuration not stated),62,> 1000,–
O=C(Cn1ccnc1)N1CCSC1COc1ccccc1O (configuration not stated),–,–,ED50 (Cavia porcellus [6]): 27 mg/kg
COc1ccccc1SCC1SCCN1C(=O)Cn1ccnc1 (configuration not stated),–,958,inhibition in vivo at 30 mg/kg (Cavia porcellus [5]): < 20%
COc1ccc(OCC2SCCN2C(=O)Cn2ccnc2)cc1 (configuration not stated),48,> 1000,–
COc1ccccc1OCC1SCCN1C(=O)C[S+](C)[O-] (configuration not stated),25,> 1000,ED50 (Cavia porcellus [6]): 10 mg/kg
COc1ccccc1OCC1SCCN1C(=O)CSC(=O)CN1CCN(C)CC1 (configuration not stated),–,–,LD50 [3]: > 1000 mg/kg; inhibition in vivo at 30 mg/kg (Cavia porcellus [4]): < 20%
COc1ccc(OCC2SCCN2C(=O)CSC(C)=O)cc1 (configuration not stated),–,–,LD50 [3]: > 1000 mg/kg; ED50 (Cavia porcellus [8]): 19 mg/kg
CC(=O)SCC(=O)N1CCSC1CCc1ccccc1O (configuration not stated),–,–,LD50 [3]: > 1000 mg/kg; ED50 (Cavia porcellus [9]): 61 mg/kg
CSCC(=O)N1CCSC1COc1ccccc1O (configuration not stated),–,> 1000,ED50 (Cavia porcellus [6]): 28 mg/kg

Compound,ED50 (Cavia porcellus [1]) [mg/kg],LD50 [2] [mg/kg],further results
COc1ccccc1OCC1SCCN1C(=O)CC(=O)NCc1ccccn1 (configuration not stated),26,–,ED50 (Cavia porcellus [6]): 64 mg/kg
COc1ccccc1OCC1SCCN1C(=O)CSC (configuration not stated),–,–,ED50 (Cavia porcellus [6]): 21 mg/kg
CC(=O)SCC(=O)N1CCSC1COc1ccccc1O (configuration not stated),–,–,LD50 [3]: > 1000 mg/kg; ED50 (Cavia porcellus [9]): 60 mg/kg
C=CC(=O)N1CCSC1COc1ccccc1OC (configuration not stated),74,718,–
CCN(CC)CCNC(=O)CC(=O)N1CCSC1COc1ccccc1OC (configuration not stated),56,250,inhibition in vivo at 30 mg/kg (Cavia porcellus [7]): < 20%
CCOC(=O)CCC(=O)N1CCSC1COc1ccccc1OC (configuration not stated),24,> 1000,–
CNC(=O)CC(=O)N1CCSC1COc1ccccc1OC (configuration not stated),21,> 1000,ED50 (Cavia porcellus [6]): 22 mg/kg
COc1ccccc1OCC1SCCN1C(=O)CC(=O)N1CCN(C(c2ccccc2)c2ccccc2)CC1 (configuration not stated),66,> 1000,ED50 (Cavia porcellus [6]): 44 mg/kg
CCC(=O)SCC(=O)N1CCSC1COc1ccccc1OC (configuration not stated),–,–,inhibition in vivo at 30 mg/kg (Cavia porcellus [4]): < 20%
COc1ccccc1OCC1N(C(=O)CSC(C)=O)CC[S+]1[O-] (configuration not stated),–,–,LD50 [3]: 620 mg/kg; inhibition in vivo at 30 mg/kg (Cavia porcellus [4]): < 20%
COc1ccccc1OCC1SCCN1C(=O)CC(=O)N1CCN(C(c2ccc(F)cc2)c2ccc(F)cc2)CC1 (configuration not stated),26,> 1000,ED50 (Cavia porcellus [6]): 32 mg/kg
COc1ccccc1OCC1SCCN1C(=O)CC(=O)O (configuration not stated),20,> 1000,inhibition in vivo at 30 mg/kg (Cavia porcellus [7]): < 20%
O=C(O)CC(=O)N1CCSC1COc1ccccc1O (configuration not stated),25,1000,–
CCOC(=O)C(=O)N1CCSC1COc1ccccc1OC (configuration not stated),–,> 1000,inhibition in vivo at 30 mg/kg (Cavia porcellus [5]): < 20%
COc1ccccc1OCC1NCCS1 (configuration not stated),–,> 1000,–
CC(=O)SCC(=O)Oc1ccccc1CCC1SCCN1C(=O)CSC(C)=O (configuration not stated),–,–,LD50 [3]: > 1000 mg/kg; inhibition in vivo at 30 mg/kg (Cavia porcellus [4]): < 20%
CCOC(=O)CC(=O)N1CC[S+]([O-])C1COc1ccccc1OC (configuration not stated),27,> 1000,ED50 (Cavia porcellus [6]): 28 mg/kg
COc1ccccc1OCC1SCCN1C(=O)CNC(C)=O (configuration not stated),40,> 1000,–
COc1ccccc1OCC1SCCN1C(=O)/C=C/c1ccc(O)c(O)c1 (configuration not stated),–,–,LD50 [3]: > 1000 mg/kg; inhibition in vivo at 30 mg/kg (Cavia porcellus [4]): < 20%
COc1ccccc1OCC1SCCN1C(=O)C(C)SC(C)=O (configuration not stated),–,–,LD50 [3]: > 1000 mg/kg; inhibition in vivo at 30 mg/kg (Cavia porcellus [4]): < 20%
COc1ccccc1OCC1N(C(=O)C[S+](C)[O-])CC[S+]1[O-] (configuration not stated),–,> 1000,–
O=C(O)[C@@H]1CSC(COc2ccccc2O)N1 (some centres not stated),–,> 1000,inhibition in vivo at 30 mg/kg (Cavia porcellus [5]): < 20%

Compound,ED50 (Cavia porcellus [1]) [mg/kg],LD50 [2] [mg/kg],further results
CC(=O)SCC(=O)N1CCSC1COc1ccccc1C (configuration not stated),–,–,LD50 [3]: > 1000 mg/kg; inhibition in vivo at 30 mg/kg (Cavia porcellus [4]): < 20%
COc1ccccc1OCC1SCCN1C(=O)Cn1ccnc1 (configuration not stated),50,966,–
COc1ccccc1OCC1SCCN1C(C)=O (configuration not stated),46,552,–
CCCC(=O)CC(=O)N1CCSC1COc1ccccc1OC (configuration not stated),42,–,–
COc1ccccc1OCC1SCCN1C(=O)C(C)(C)C (configuration not stated),–,> 1000,ED50 (Cavia porcellus [6]): 24 mg/kg
CCOC(=O)[C@@H]1CSC(COc2ccccc2OC)N1C(=O)CSC(C)=O (some centres not stated),–,–,LD50 [3]: 672 mg/kg; inhibition in vivo at 30 mg/kg (Cavia porcellus [4]): < 20%
COc1ccccc1OCC1N(C(=O)CS(C)(=O)=O)CC[S+]1[O-] (configuration not stated),–,> 1000,–
COc1ccccc1OCC1N(C(=O)CC(=O)O)CC[S+]1[O-] (configuration not stated),20,> 1000,–
COc1ccccc1OCC1SCCN1C(=O)CC(C)=O (configuration not stated),30,> 1000,ED50 (Cavia porcellus [6]): 26 mg/kg
CCOC(=O)C(C)(C)C(=O)N1CCSC1COc1ccccc1OC (configuration not stated),61,> 1000,ED50 (Cavia porcellus [6]): 48 mg/kg
COc1ccccc1OCC1SCCN1C(=O)C(C)(C)C(=O)O (configuration not stated),34,> 1000,ED50 (Cavia porcellus [6]): 21 mg/kg
COc1ccccc1OCC1SCCN1C(=O)CC(=O)NCc1ccncc1.Cl (configuration not stated),23,707,ED50 (Cavia porcellus [6]): 13 mg/kg
Cl.O=C(O)c1ccc(OCC2SCCN2C(=O)Cn2ccnc2)cc1 (configuration not stated),–,> 1000,inhibition in vivo at 30 mg/kg (Cavia porcellus [5]): < 20%
COc1ccccc1SCC1SCCN1C(=O)CN1CCN(C)CC1 (configuration not stated),–,–,inhibition in vivo at 30 mg/kg (Cavia porcellus [5]): < 20%
COc1ccccc1OCC1SCCN1C(=O)CN1CCOCC1.Cl (configuration not stated),–,612,inhibition in vivo at 30 mg/kg (Cavia porcellus [5]): < 20%
COc1ccccc1OCC1SCCN1C(=O)CC(=O)N1CCN(Cc2ccccc2)CC1.Cl (configuration not stated),41,681,–
COc1ccccc1OCC1SCCN1C(=O)CN1CCN(C)CC1.Cl.Cl (configuration not stated),–,818,inhibition in vivo at 30 mg/kg (Cavia porcellus [7]): < 20%
COc1ccccc1OCC1SCCN1C(=O)CN.Cl (configuration not stated),57,585,–
OCC(O)CN1CCN(c2ccccc2)CC1 (configuration not stated) [DROPROPIZINE],144,–,ED50 (Cavia porcellus [6]): 32 mg/kg
CCOC(=O)CC(=O)N1CCSC1COc1ccccc1OC (configuration not stated) [MOGUISTEINE],21,> 1000,ED50 (Cavia porcellus [6]): 11 mg/kg

# From ChEMBL document CHEMBL1128569, “N-acyl-2-substituted-1,3-thiazolidines, a new class of non-narcotic antitussive agents: studies leading to the discovery of ethyl 2-[(2-methoxyphenoxy)methyl]-beta-oxothiazolidine-3-propanoate” (J Med Chem, 1995)
